Results reported in ChEMBL document CHEMBL3632529, “1,2,3-Triazole pharmacophore-based benzofused nitrogen/sulfur heterocycles with potential anti-Moraxella catarrhalis activity” (2015).
Values after ≈ are worked out from the molar mass of the structure shown.

Experiments:
Format in all cases: functional
Moraxella catarrhalis = experiment: Antibacterial activity against Moraxella catarrhalis ATCC 23246 after overnight incubation by broth microdilution method
In short: (§1)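 MIC per CLSI standard broth microdilution, with azithromycin as the reference antibiotic. Compounds were tested as double dilutions. Inocula were made by direct colony suspension at 5 × 10⁴ cfu/well. MIC was read visually after overnight incubation at 37 °C in ambient air.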

Streptococcus pyogenes = experiment: Antibacterial activity against Streptococcus pyogenes ATCC 700294 after overnight incubation by broth microdilution method
In short: (§2)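 Streptococci were grown on Mueller-Hinton agar with 5% sheep blood. CLSI broth microdilution MIC used double dilutions, with azithromycin as the reference. The test medium was modified by substituting 5% horse serum for lysed horse blood. Direct colony suspension inocula gave 5 × 10⁴ cfu/well. Growth was read visually after overnight incubation at 37 °C in ambient air.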

Staphylococcus aureus = experiment: Antibacterial activity against Staphylococcus aureus ATCC 29213 after overnight incubation by broth microdilution method
In short: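 Colonies were grown on Mueller Hinton agar and suspended directly to give 5 × 10⁴ cfu/well. MIC was by CLSI broth microdilution with double dilutions of compound and azithromycin as the reference. Read-out was visual after overnight incubation at 37 °C in ambient air.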

Haemophilus influenzae = experiment: Antibacterial activity against Haemophilus influenzae ATCC 49247 after overnight incubation by broth microdilution method
In short: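 Bacteria were grown on Mueller Hinton chocolate agar. MIC was then determined by CLSI broth microdilution, with azithromycin as the reference and compounds as double dilutions. Inocula were prepared by direct colony suspension at 5 × 10⁴ cfu/well. Plates were read visually after overnight incubation at 37 °C in ambient air.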

Streptococcus pneumoniae = experiment: Antibacterial activity against Streptococcus pneumoniae ATCC 49619 after overnight incubation by broth microdilution method; in short: as §2
Escherichia coli = experiment: Antibacterial activity against Escherichia coli ATCC 25922 after overnight incubation by broth microdilution method; in short: as §1

Structure (SMILES) | MIC (Moraxella catarrhalis) [µg/mL] | MIC (Streptococcus pyogenes) [µg/mL] | MIC (Staphylococcus aureus) [µg/mL] | MIC (Haemophilus influenzae) [µg/mL] | MIC (Streptococcus pneumoniae) [µg/mL] | MIC (Escherichia coli) [µg/mL]
Clc1cc(Cl)cc(-n2cc(Cn3cnc4ccccc43)nn2)c1 | 16 (≈ 46.5 µM) | > 128 | > 128 | > 128 | > 128 | > 128
CC[C@H]1OC(=O)[C@H](C)[C@@H](O[C@H]2C[C@@](C)(OC)[C@@H](O)[C@H](C)O2)[C@H](C)[C@@H](O[C@@H]2O[C@H](C)C[C@H](N(C)C)[C@H]2O)[C@](C)(O)C[C@@H](C)CN(C)[C@H](C)[C@@H](O)[C@]1(C)O [AZITHROMYCIN] | 0.25 (≈ 0.334 µM) | 0.125 (≈ 0.167 µM) | 2 (≈ 2.67 µM) | 2 (≈ 2.67 µM) | 0.25 (≈ 0.334 µM) | 8 (≈ 10.7 µM)
Cc1ccc2nc(-c3ccc(NCc4cn(Cc5cc(=O)oc6cc(O)ccc56)nn4)cc3)sc2c1 |  | > 128 | > 128 | > 128 | > 128 | > 128
Cc1nc2ccccc2n1Cc1cn(-c2ccc(C(F)(F)F)cc2)nn1 | 64 (≈ 179 µM) | > 128 | > 128 | > 128 | > 128 | > 128
Clc1ccc(-n2cc(Cn3cnc4ccccc43)nn2)cc1 | 0.5 (≈ 1.61 µM) | > 128 | > 128 | > 128 | > 128 | > 128
Cc1ccc2nc(-c3ccc(NCc4cn(-c5ccc(F)cc5)nn4)cc3)sc2c1 | 128 (≈ 308 µM) | > 128 | > 128 | > 128 | > 128 | > 128
Cc1ccc2nc(-c3ccc(NCc4cn(-c5ccc(Cl)cc5)nn4)cc3)sc2c1 | 64 (≈ 148 µM) | > 128 | > 128 | > 128 | > 128 | > 128
FC(F)(F)c1ccc(-n2cc(Cn3cnc4ccccc43)nn2)cc1 | 16 (≈ 46.6 µM) | > 128 | > 128 | > 128 | > 128 | > 128
Fc1ccccc1-n1cc(Cn2cnc3ccccc32)nn1 | 128 (≈ 436 µM) | > 128 | > 128 | > 128 | > 128 | > 128
Fc1ccc(-n2cc(Cn3cnc4ccccc43)nn2)cc1 | 1 (≈ 3.41 µM) | > 128 | > 128 | > 128 | > 128 | > 128
